Data set [1] concerns Mus musculus. Briefly: Suppression of IMQ-induced psoriasis in C57 mouse assessed as reduction in spleen index at 120 mg/kg, ig administered once daily starting from day 3 post IMQ-challenge and measured 2 days post-last dose of IMQ. It is filed as functional, organism-based. An outline of the steps: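 IMQ-induced C57 mice (5% cream daily 7 days; i.g. daily from day 3 at the stated dose, n = 6). Spleen weighed per mouse at end of study.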

Data set [2] deals with Mitogen-activated protein kinase kinase kinase 14 (Homo sapiens, UniProt Q99558). Briefly: Inhibition of human NIK using myelin basic protein as substrate in presence of [gamma33P]ATP by hotspot assay.
Sequence of Mitogen-activated protein kinase kinase kinase 14 (Q99558 whole entry): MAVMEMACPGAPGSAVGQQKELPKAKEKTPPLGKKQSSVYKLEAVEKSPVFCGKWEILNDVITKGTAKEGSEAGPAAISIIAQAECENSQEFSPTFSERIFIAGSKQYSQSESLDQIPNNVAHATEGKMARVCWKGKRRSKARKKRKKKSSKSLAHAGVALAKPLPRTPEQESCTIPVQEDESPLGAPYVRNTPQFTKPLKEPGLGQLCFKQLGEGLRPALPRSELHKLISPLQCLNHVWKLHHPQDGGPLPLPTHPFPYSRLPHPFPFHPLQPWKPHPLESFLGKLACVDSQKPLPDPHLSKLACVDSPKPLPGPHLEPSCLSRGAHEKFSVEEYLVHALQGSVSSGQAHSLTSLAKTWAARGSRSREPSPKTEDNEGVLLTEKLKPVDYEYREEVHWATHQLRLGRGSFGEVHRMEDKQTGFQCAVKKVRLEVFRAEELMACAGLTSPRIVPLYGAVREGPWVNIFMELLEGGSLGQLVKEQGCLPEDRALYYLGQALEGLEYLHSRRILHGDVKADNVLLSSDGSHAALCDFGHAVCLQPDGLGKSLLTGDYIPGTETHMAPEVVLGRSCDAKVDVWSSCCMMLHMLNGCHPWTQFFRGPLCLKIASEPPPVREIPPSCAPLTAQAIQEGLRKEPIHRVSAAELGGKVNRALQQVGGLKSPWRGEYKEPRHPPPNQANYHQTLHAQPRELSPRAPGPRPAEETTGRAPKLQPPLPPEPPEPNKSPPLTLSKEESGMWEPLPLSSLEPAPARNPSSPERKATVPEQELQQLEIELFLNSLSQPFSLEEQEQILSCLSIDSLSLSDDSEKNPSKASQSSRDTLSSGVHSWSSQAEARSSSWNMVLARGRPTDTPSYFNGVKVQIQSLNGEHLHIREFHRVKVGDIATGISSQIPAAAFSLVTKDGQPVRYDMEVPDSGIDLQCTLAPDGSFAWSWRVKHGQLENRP
The target in data set [3] is Activated CDC42 kinase 1 (Homo sapiens, UniProt Q07912). Briefly: Inhibition of human ACK1 using [EAIYAAPFAKKK] as substrate in presence of [gamma33P]ATP by hotspot assay.
Sequence of Activated CDC42 kinase 1 (Q07912 whole entry): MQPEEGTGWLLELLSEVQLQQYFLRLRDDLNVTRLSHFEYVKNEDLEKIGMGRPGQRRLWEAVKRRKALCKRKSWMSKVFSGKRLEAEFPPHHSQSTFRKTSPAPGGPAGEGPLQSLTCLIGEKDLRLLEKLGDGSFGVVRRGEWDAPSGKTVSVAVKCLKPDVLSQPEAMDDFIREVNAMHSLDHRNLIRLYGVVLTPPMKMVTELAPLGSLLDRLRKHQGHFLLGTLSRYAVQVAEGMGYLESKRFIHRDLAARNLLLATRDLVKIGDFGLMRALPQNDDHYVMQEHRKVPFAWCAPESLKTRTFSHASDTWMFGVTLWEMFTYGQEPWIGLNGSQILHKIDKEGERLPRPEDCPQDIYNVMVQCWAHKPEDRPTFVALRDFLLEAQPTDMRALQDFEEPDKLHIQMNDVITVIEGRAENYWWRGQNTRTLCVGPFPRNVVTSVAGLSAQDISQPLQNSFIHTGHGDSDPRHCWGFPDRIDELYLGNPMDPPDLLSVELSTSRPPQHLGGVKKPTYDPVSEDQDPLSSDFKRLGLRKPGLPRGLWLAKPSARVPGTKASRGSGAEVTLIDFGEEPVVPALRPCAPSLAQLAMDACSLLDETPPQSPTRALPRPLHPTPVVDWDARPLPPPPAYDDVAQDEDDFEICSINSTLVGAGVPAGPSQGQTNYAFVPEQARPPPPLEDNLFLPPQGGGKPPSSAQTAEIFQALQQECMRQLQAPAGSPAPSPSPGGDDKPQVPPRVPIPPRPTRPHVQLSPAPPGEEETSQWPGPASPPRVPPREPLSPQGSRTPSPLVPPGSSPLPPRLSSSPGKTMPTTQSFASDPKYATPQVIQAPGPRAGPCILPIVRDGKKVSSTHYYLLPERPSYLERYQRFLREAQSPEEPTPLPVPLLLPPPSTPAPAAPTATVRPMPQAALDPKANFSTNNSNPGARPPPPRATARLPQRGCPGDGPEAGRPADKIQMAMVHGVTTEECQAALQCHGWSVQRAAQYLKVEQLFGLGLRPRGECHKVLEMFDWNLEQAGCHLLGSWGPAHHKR
A short description of data set [4]: Elimination half life in rat liver microsomes incubated for 10 mins followed by potassium phosphate buffer addition and measured after 5 to 60 mins by LC-MS/MS analysis. To be noted: read-out: beta t1/2. It is filed as ADME, Microsome. Summed up:
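Rat, dog, monkey or human liver microsomes pre-incubated with compound at 37 °C for 10 min; reaction started after pre-warming and stopped at 5, 15, 30, 60 min with chilled quench containing tolbutamide and labetalol. No-cofactor control in 100 mM potassium phosphate for 60 min. LC-MS/MS analysis; first-order fit: k = −slope, T1/2 = 0.693/k, CLint = k/microsomal protein concentration.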

Data set [5] can be described thus: Half life in Sprague-Dawley rat at 10 mg/kg, po administered via gavage by LC-MS/MS analysis. It is filed as ADME, organism-based. To be noted: in vivo.
In data set [6] the test system is Mus musculus. Briefly: Protection against IMQ-induced dermatitis in C57 mouse model of psoriasis assessed as reduction in dermal scales at 120 mg/kg, ig administered once daily starting from day 3 post IMQ-challenge and measured 2 days post-last dose of IMQ. Format: functional, organism-based. An outline of the steps:
(§1)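 C57 mice given 5% imiquimod cream on the back once daily for 7 days; intragastric dosing 60 or 120 mg/kg once daily from day 3 to end, n = 6 per group. Dorsal skin phenotype assessed by imaging.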

The species named for data set [7] is Homo sapiens. Briefly: Selectivity ratio of IC50 for human JAK1 to IC50 for human NIK.
Data set [8] can be described thus: Tmax in Sprague-Dawley rat at 10 mg/kg, po administered via gavage by LC-MS/MS analysis. It is filed as ADME, organism-based. To be noted: in vivo. An outline of the steps:
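SD rats, 3 per group. Single IV bolus at 1 mg/kg in DMSO:PEG200:saline 20:20:60 (0.2 mg/mL), or oral gavage at 10 mg/kg as suspension in 0.5% CMC-Na/0.2% Tween 80 (1 mg/mL). Plasma protein-precipitated with acetonitrile containing internal standards, then quantified by LC-MS/MS. Parameters derived by noncompartmental analysis. Mean ± SD.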

Data set [9] deals with Mus musculus. Briefly: Protection against IMQ-induced dermatitis in C57 mouse model of psoriasis assessed as reduction in skin swelling at 60 to 120 mg/kg, ig administered once daily starting from day 3 post IMQ-challenge and measured 2 days post-last dose of IMQ. Format: functional, organism-based. Summed up:
as §1

In data set [10] the target is Mitogen-activated protein kinase kinase kinase 14 (Mus musculus) (UniProt Q9WUL6). Briefly: In vivo inhibition of NIK in C57 mouse model of IMQ-induced psoriasis assessed as reduction in NF-kappaB signalling in back skin by measuring decrease in mRNA IL-12 level at 60 to 120 mg/kg, po administered starting from day 3 post IMQ-challenge and measured 2 days post-last dose of IMQ by qPCR analysis. It is filed as functional, organism-based. Summed up: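 C57 mice had 5% imiquimod cream applied to the back skin once daily for seven consecutive days. Oral gavage dosing at 60 or 120 mg/kg once daily started on day 3 and continued to the end, with n = 6 per group alongside normal and IMQ-only model groups. Back-skin mRNA was quantified by qPCR.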
Sequence of Mitogen-activated protein kinase kinase kinase 14 (Mus musculus) (Q9WUL6 whole entry): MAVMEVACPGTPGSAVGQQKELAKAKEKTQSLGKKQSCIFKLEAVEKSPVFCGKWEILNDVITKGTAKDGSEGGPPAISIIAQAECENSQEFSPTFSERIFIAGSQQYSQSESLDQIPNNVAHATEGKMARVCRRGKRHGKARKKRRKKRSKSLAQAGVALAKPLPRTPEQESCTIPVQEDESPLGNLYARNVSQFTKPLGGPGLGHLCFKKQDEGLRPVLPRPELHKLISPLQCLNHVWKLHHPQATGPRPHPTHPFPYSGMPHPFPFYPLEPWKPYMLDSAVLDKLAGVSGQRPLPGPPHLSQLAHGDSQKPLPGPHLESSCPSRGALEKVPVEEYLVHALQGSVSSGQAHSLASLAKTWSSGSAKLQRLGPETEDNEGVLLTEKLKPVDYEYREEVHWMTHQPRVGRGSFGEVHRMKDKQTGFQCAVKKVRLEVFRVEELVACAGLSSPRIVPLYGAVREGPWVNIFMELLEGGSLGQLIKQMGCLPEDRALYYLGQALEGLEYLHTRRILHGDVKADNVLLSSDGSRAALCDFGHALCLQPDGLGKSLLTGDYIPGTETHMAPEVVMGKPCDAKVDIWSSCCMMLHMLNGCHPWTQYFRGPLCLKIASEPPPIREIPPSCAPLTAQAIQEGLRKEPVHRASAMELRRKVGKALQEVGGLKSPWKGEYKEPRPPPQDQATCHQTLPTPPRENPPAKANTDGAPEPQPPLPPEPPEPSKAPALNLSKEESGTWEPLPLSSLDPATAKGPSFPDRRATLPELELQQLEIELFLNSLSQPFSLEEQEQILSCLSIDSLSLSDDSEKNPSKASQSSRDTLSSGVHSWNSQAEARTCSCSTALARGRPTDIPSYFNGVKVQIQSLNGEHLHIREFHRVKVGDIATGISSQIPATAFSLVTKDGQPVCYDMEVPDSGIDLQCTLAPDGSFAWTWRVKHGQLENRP

Data set [11] is described as follows: Oral bioavailability in Sprague-Dawley rat at 10 mg/kg administered via gavage by LC-MS/MS analysis. Format: ADME, organism-based. To be noted: in vivo.

Active and inactive are the calls of the source. No cut-off for these calls is given here.

`CC(O)(C#Cc1ccc(N2CCOCC2)c(Nc2ncnc3[nH]ccc23)c1)c1nccs1` (racemic): the inhibition entry in [1] and in [10] was “Active” throughout. The half-maximal inhibitory concentration (IC50) (as a rule, the concentration that gives 50% inhibition) in data set [2] came to 9.7 nM; in [3], 192 nM. For the same compound, the half-life in [4] was 30.8 min; in data set [5] it was 83.4 min. Further, the outcome in data set [6] and in [9] was Active. Moreover, the Ratio IC50 in data set [7] is 4 to 20. Besides, the Tmax (commonly the time at which the peak concentration occurs) in [8] came out at 50 min. Also, the bioavailability (in general, dose-corrected exposure relative to a reference, in per cent) in data set [11] turned out to be 64%.

For the origin of these results see ChEMBL document CHEMBL4616671, “Identification of N-Phenyl-7H-pyrrolo[2,3-d]pyrimidin-4-amine Derivatives as Novel, Potent, and Selective NF-κB Inducing Kinase (NIK) Inhibitors for the Treatment of Psoriasis” (J Med Chem, 2020).
